Bioassay records (PubChem BioAssay)
HTRA1 inhibitor = inhibitors of human serine peptidase HTRA1 | recombinant HTRA1, FP-rhodamine activity-based probe, fluorescence polarization | inhibition, % at 5.96 µM | 340,000 compounds, 0.5% hits | AID 504803; in the data active means inhibition above about 36%;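 further: 0% = enzyme with DMSO and 100% = wells lacking enzyme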
JMJD2C inh = inhibitors of human GASC-1 (JMJD2C) demethylase | GST-JMJD2C(1-420) H3K9me3 demethylation, DELFIA europium | inhibition, % at 2.35 µM | 330,000 compounds, 0.069% hits | AID 2099;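 active means more than half of a compound's replicate wells show inhibition beyond 50%, single wells judged on their own value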;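 further: signal counts dimethyl H3K9 product captured on neutravidin plate; 0% = median of DMSO wells and 100% = 0.3 times that DMSO median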
PRMT1 FP inh = blocks human protein arginine methyltransferase 1. inhibition, % at 2.79 µM. AID 652257. 370,000 compounds, 1.3% hits. Q99873. recombinant PRMT1, activity-based probe fluorescence polarization;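 active means inhibition above about 21% made by adding two undisclosed values, limit read from the data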
SIAE primary = human SIAE inhibition, primary screen | AID 1053197 | SIAE FP-Rh probe binding, fluorescence polarization | 370,000 compounds, 0.69% hits | inhibition, % at 9.66 µM | Q9HAT2;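 active means inhibition above a cutoff: mean of compounds within the control limits plus 3 SD of those, cut at about 17% in these data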;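 further: 0% = plate median of compound wells and 100% = probe without SIAE protein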
Target sequence (Q9HAT2 whole entry, looked up): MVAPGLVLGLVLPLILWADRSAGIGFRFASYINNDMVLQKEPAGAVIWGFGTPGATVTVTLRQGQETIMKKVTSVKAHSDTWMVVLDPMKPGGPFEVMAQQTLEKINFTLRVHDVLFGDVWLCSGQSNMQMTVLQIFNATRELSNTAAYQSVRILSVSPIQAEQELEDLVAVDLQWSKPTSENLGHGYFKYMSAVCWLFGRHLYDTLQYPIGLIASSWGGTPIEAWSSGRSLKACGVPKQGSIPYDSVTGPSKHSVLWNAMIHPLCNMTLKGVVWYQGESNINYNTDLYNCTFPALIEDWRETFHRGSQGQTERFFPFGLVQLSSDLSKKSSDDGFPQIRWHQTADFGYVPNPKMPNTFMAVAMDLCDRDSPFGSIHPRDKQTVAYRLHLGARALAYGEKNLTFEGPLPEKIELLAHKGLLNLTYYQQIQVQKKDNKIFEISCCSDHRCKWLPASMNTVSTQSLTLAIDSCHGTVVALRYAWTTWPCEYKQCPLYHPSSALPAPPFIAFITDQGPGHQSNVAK
ABHD4 inh = inhibits mouse alpha/beta hydrolase domain 4; Q8VD66; 370,000 compounds, 0.54% hits; AID 720543; purified mABHD4, FP-Rh probe fluorescence polarization; inhibition, % at 8.92 µM;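 active means inhibition exceeding the mean over every tested compound plus 3 SD, cut at about 30% in these data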;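 further: 0% = plate median of compound wells and 100% = S159A mutant with DMSO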
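Doses – 8.92 µM, single dose · Material – wild-type mouse ABHD4 protein · Replication – single well per compound (singlicate) · Measure – percent inhibition of probe binding, normalized to plate controls · Schedule – 45 min compound pre-incubation plus 60 min probe step, 25 °C · Detection – fluorescence polarization with parallel and perpendicular emission, 525/598 nm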
SIAE inh conf = human SIAE inhibition, confirmation. shares compounds with SIAE primary. SIAE FP-Rh activity-based probe, fluorescence polarization. inhibition, % at 9.66 µM. 2,300 compounds, 13% hits. AID 1117263;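 active means mean inhibition of the replicates above the hit cutoff set in the primary screen, cut at about 17% in these data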;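 further: 0% = SIAE with DMSO and probe and 100% = probe without SIAE; inhibitors lower polarization as more probe stays unbound to SIAE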
* = called active by the depositor; ? = inconclusive; . = not tested or not shown. Only some compounds are listed: those with a hit (about 2.4% of all), similar ones and a draw of the others.

SMILES	HTRA1 inhibitor	JMJD2C inh	PRMT1 FP inh	SIAE primary	ABHD4 inh	SIAE inh conf
O=S1(=O)CC(N2CCN(Cc3ccccc3F)CC2)CN1Cc1cn(Cc2cccc(Cl)c2)nn1 (stereo unspecified)	.	.	-1	0	9	.
C[C@H](CO)N1C[C@H](C)[C@H](CN(C)S(=O)(=O)c2ccccc2)Oc2ccc(NC(=O)NC3CCCCC3)cc2CC1=O	-2	.	2	30*	-7	0
CCN(CC)c1nc(C=Cc2ccc(N(C)C)cc2)c2nccnc2n1	-66	.	-8	-69	-135	.
Cc1ccc(C(=O)NNC2CC(=O)N(c3ccc4c(c3)OCCO4)C2=O)cc1 (stereo unspecified)	-9	12	4	2	8	.
Cn1c(=O)c2cc(S(=O)(=O)N3CCN(c4ccccc4Cl)CC3)ccc2n(C)c1=O	.	.	2	0	4	.
N#Cc1cccc(NC(=O)CSc2ccc3c4c(cccc24)C(=O)c2ccccc2-3)c1	2	-1	4	57*	8	48*
Cc1noc(C)c1C(C)C1=CCCCC1 (stereo unspecified)	.	.	-3	4	7	.
O=C1C[C@@H](C(=O)Nc2ccc(Cl)cc2)[C@@H](c2ccccc2)O1	.	.	-3	-7	-4	.
S=c1[nH]nc(COc2ccccc2)n1Cc1ccccc1	3	23	6	6	-2	.
C[C@@H](CSc1ccc(Br)cc1)CN1CC[C@H](O)CCC1=O	0	-5	0	2	3	.
COc1ccc(-c2cc(-c3c(O)c(OC)c4occc4c3OC)[nH]n2)cc1OC	24	4	2	19*	6	5
CCOc1ccc(-n2c(COc3ccc(C)cc3)nnc2SCC(=O)Nc2ccc(F)c(F)c2)cc1	.	.	0	-3	-5	.
Cc1ccc(OCC(=O)Nc2ccc(S(=O)(=O)N3CCN(C)CC3)cc2)cc1	-4	5	0	18*	-1	0
CCC(c1nnc(SCC(=O)NC2CCCCC2)n1Cc1ccccc1)N(C)C (stereo unspecified)	-1	-1	-4	19*	-1	1
CC(=O)NNC(=O)CCn1nnc(-c2ccc(Cl)cc2)n1	-3	-31	-3	21*	-2	5
COc1cccc(CNC(=O)[C@H]2CCCN2C(=O)[C@H]2CCCN2C(=O)c2cccc3ccccc23)c1	.	.	-1	2	-6	.
CCN=C1SC(CC(=O)Nc2ccc(N3CCOCC3)cc2)C(=O)N1CC (stereo unspecified)	0	0	-5	19*	1	0
COCC(=O)N[C@H]1C=C[C@@H](CC(=O)OC)O[C@@H]1CO	.	.	-2	-4	-4	.
COc1ccc(NC(=O)Nc2ccc3c(c2)N(C)C(=O)CS3)cc1Cl	1	2	-3	27*	10	-3
Cc1[nH]c2ccccc2c1/C=N/NC(=O)c1cccc(S(=O)(=O)Nc2ccccc2Cl)c1	6	6	2	37*	21	11
CCN(C(=O)CSc1nnc(-c2cccc(F)c2)n1N)c1c(N)n(Cc2ccccc2)c(=O)[nH]c1=O	-1	.	16	-6	0	.
O=C(c1cc(Cl)cc(Cl)c1)N1CCC(Oc2cccnc2)CC1	.	.	-2	5	1	.
COc1cc(C(=O)Nc2scc(-c3ccc(Br)cc3)c2C(=O)O)cc(OC)c1OC	-1	19	-6	23*	-37	31*
Clc1ccc(-c2csc(N3CCCCCC3)n2)cc1	0	8	9	76*	-14	5
CCOC(=O)c1ccccc1NC(=O)COC(=O)CCC(=O)c1ccc(C)cc1	-11	28	-1	20*	4	-4
COc1ccc(OC)c(S(=O)(=O)NCC(c2ccco2)N2CCc3ccccc32)c1 (stereo unspecified)	0	?	-2	18*	1	6
CC(C)c1ccc(OCC(=O)NC2CC(C)(C)NC(C)(C)C2)c(Br)c1	3	1	0	18*	3	-4
[C-]#[N+][C@H](O[C@@H]1O[C@H](CO)[C@@H](O)[C@H](O)[C@H]1O)c1ccccc1	-3	-3	1	-2	1	.
O=C(CN1C(=O)NC2(CCCC2)C1=O)N1CCCSC1=Nc1ccccc1	3	.	-3	23*	4	69*
